Most compounds without a hit are left out; they make up all but 2.6% or so of the library.
Rev-erbA mod: modulates human Rev-erb alpha binding to DNA. Rev-erbα–FITC-DNA binding, fluorescence polarization, 90 min. actives 0.79% (n = 370,000). AID 1259318. activity, % at 10 µM. P20393;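 active means activity above about 14%, limit read from the data; passing the limit was not always enough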;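 further: 0% = DMSO wells with 35 nM protein and 100% = DMSO wells with 750 nM protein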
PG9 binder: PG9 antibody binding by small molecule | TR-FRET gp120-PG9 antibody binding | inhibition, % at 6.7 µM | actives 0.43% (n = 360,000); in the data active means inhibition above about 8.5%
rCAG binder: molecules binding r(CAG) RNA repeats; inhibition, % at 3 µM; actives 1.3% (n = 370,000); r(CAG) RNA repeat, TO-PRO-1 dye displacement fluorescence; AID 651821;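 active means inhibition above the plate cutoff, the mean of all test compounds on that plate plus 3 SD, cut at about 35% in these data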;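 further: 0% = DMSO alone and 100% = 100 µM mitoxantrone as full dye displacement; higher means more dye released from RNA so lower well fluorescence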
NR2E3 ag-1: agonists of human nuclear receptor NR2E3 | Q9Y5X4 | GST-NR2E3/biotin-RetCOR TR-FRET, 1536-well | inhibition of corepressor binding, % at 4.78 µM | actives 0.12% (n = 320,000) | AID 2300;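 active means percent inhibition above the cutoff of mean plus 3 SD of all tested compounds, set per screening campaign, cut at about 20% in these data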;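 further: 0% = DMSO wells and 100% = biotin wells as full block of FRET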
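Material – GST-tagged NR2E3 plus biotinylated RetCOR corepressor · Quantity – NR2E3 fusion 1.35 nM · Times – 5 h incubation at 4 °C · Medium – pH 7.5 Tris-based buffer · Technique – TR-FRET, Eu(K)-anti-GST donor, streptavidin-D2 acceptor, ex 340, em 617/671 nm · Benchmarks – high control biotin, low control 0.6% DMSO · Format – 1536-well plates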
NR2E3 ag-2: human photoreceptor-specific nuclear receptor agonism; inhibition of corepressor binding, % at 3.98 µM; AID 602229; Q9Y5X4; actives 0.35% (n = 360,000); CHO-S Gal4-NCOR/VP16-NR2E3 two-hybrid, luciferase;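 active means inhibition above the mean of all tested compounds plus 3 SD, cut at about 70% in these data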;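 further: 0% = DMSO with NR2E3 transfected cells and 100% = cells lacking NR2E3 construct; higher means lower luciferase signal from less NR2E3 corepressor binding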
NR2E3 agonist cf: confirmation of human NR2E3 nuclear receptor agonists; AID 2379; actives 39% (n = 360); cell-free NR2E3 corepressor release, TR-FRET, 5 h; shares compounds with NR2E3 ag-1; activation (reported as inhibition), % at 3.98 µM; in the data active means activation above about 20%
PPARg-NCOR2 ag: counter-screen for NR2E3 agonists: human PPARgamma-NCOR2 interaction agonists; shares compounds with NR2E3 ag-1; TR-FRET PPARg-NCOR2 coregulator interaction, biochemical; inhibition, % at 3.98 µM; actives 45% (n = 360); AID 504787; in the data active means inhibition above about 20%;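 further: 0% = DMSO vehicle and 100% = wells without protein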
The depositor's hits bear a star; x = no result given.

SMILES	Rev-erbA mod	PG9 binder	rCAG binder	NR2E3 ag-1	NR2E3 ag-2	NR2E3 agonist cf	PPARg-NCOR2 ag
Cc1noc(C)c1S(=O)(=O)N(C)C[C@@H]1OCc2cn(nn2)CCCC(=O)N([C@H](C)CO)C[C@H]1C	-1.7	-0.1	2.2	x	x	x	x
O=C(CN1C(=O)COc2ccccc21)N(Cc1cccnc1)Cc1ccccc1F	7.1	x	x	30.7*	-35.0	-12.4	-7.8
OC[C@@H]1CN(Cc2ccc(F)cc2)C[C@H](n2cnc3c(Nc4ccccc4)ncnc32)O1	-0.8	-0.8	-0.1	x	-50.4	x	x
CCOC(=O)c1c(NC(=O)CCCC(=O)O)sc2c1CCC2	-0.6	1.0	6.7	-0.1	1.9	x	x
CN(C(=O)c1ccc(NC(=O)Cc2ccc(NC(=O)C3CCN(C(=O)C4CCCCC4)CC3)cc2)cc1)C1CC1	-0.2	0.8	-5.5	19.6*	-15.2	-0.1	-6.8
C=CCN(CC=C)Cc1c(O)ccc2c1oc(=O)c1ccccc12	2.4	4.6	7.5	34.4*	-33.5	13.7	-4.2
Nc1ccc2c(c1)C(=O)C(=O)c1ccccc1-2	-21.1	-41.6	4.7	19.6*	69.8	8.7	48.3*
O=C1C(=O)N(Cc2ccncc2)C(c2cccc(O)c2)/C1=C(\O)c1ccc2c(c1)OCCO2 (stereo not given)	1.4	8.2	6.0	12.8	-29.3	x	x
CCOC(=O)Cc1c(C)nc2c(C#N)c[nH]n2c1=O	1.3	0.3	5.1	1.2	11.9	x	x
CCCCC1=CC2=C(c3ccco3)C(=O)C(C)(OC(=O)c3ccc(OC)cc3)C(=O)C2=CN1Cc1ccc2c(c1)OCO2 (stereo not given)	x	x	x	23.0*	7.5	0.2	5.0
CN1CCN(CC(=O)N/N=C\c2c[nH]c3ccccc23)CC1	1.6	-1.1	3.1	29.7*	x	-5.4	-5.2
CC(=O)Nc1ccc(NC(=O)C(C)OC(=O)CNC(=O)c2ccc(-c3ccccc3)cc2)cc1 (stereo not given)	-6.2	2.6	5.2	1.0	-5.2	x	x
O=C(C1=C(O)C(=O)N(CCCn2ccnc2)C1c1ccc(F)cc1)c1ccco1 (stereo not given)	0.0	1.7	-1.7	36.2*	-7.9	3.9	1.6
N#Cc1c(-c2ccco2)c2c([nH]c1=S)CCCC2	2.2	6.1	24.3	38.7*	-35.4	14.4	22.6*
Cc1cc2c(cc1CC(=O)c1sccc1S(=O)(=O)Nc1onc(C)c1Cl)OCO2	-7.8	x	x	x	x	x	x
CON(C)C(=O)/C=C/c1ccc([B-](F)(F)F)cc1	2.5	-1.0	0.9	x	-30.7	x	x
OCCNc1nc(-c2ccccc2)c2cc(Br)ccc2n1	-6.7	0.1	-3.0	2.0	-16.6	x	x
CCN(CC)c1ccc2c(-c3ccc(S(=O)(=O)O)cc3S(=O)(=O)[O-])c3ccc(=[N+](CC)CC)cc-3oc2c1	x	x	x	46.2*	5.4	41.0*	48.5*
CCn1cc(C(=O)NCCc2ccc(OC)cc2)c(=O)c2ccc(C)nc21	10.0	0.6	-3.6	3.2	-4.8	x	x
COc1ccc(C(=O)CSc2nnc(-c3ccccn3)n2-c2ccccc2)cc1	-0.9	x	2.9	x	x	x	x
CCCCOC(=O)CSC1=C(C#N)C(c2ccccc2OCC)C(C#N)C(=O)N1 (stereo not given)	x	x	x	21.8*	10.9	-6.0	36.5*
COc1ccc(CNC(=O)[C@@H](Cc2ccccc2)NC(=O)[C@H]2O[C@@H](n3ccc(=O)[nH]c3=O)[C@H](O)[C@@H]2O)cc1	-0.4	-1.4	2.0	x	x	x	x
Nc1nc2ccc(Cl)cc2cc1C(=O)NCc1ccccc1Br	-4.1	x	8.1	x	x	x	x
CCc1ccc2nc(N3C(=O)C(O)=C(C(=O)c4ccco4)C3c3cccs3)sc2c1 (stereo not given)	x	x	x	7.8	-104.8	x	x
C=CCCC1CN(Cc2ccc(OC)cc2)S(=O)(=O)c2c(NCc3cc(OC)c(OC)c(OC)c3)cccc2O1 (stereo not given)	0.2	-3.3	9.9	x	x	x	x
SMILES	Rev-erbA mod	PG9 binder	rCAG binder	NR2E3 ag-1	NR2E3 ag-2	NR2E3 agonist cf	PPARg-NCOR2 ag
COCCCN1C(=O)C(O)=C(C(=O)c2ccco2)C1c1ccccc1 (stereo not given)	-5.4	5.4	1.7	21.6*	0.6	19.5	17.0
CCOc1ccc(C2CC=C(C(=O)O)CN2S(=O)(=O)c2ccc(C)cc2)cc1 (stereo not given)	0.7	x	19.9	x	x	x	x
COc1ccc(NC(=O)CCNS(=O)(=O)c2cc(Br)ccc2Br)cc1S(N)(=O)=O	5.0	-2.0	7.9	23.4*	11.8	-8.0	-6.9
CC1C(=O)CC2C3(C)CCC2(C(C)C(=O)O)C(=O)C13 (stereo not given)	-3.8	-0.9	2.0	x	-14.1	x	x
Cc1cccc2nc(-c3ccccc3)c(-c3ccc(CN4CCC(n5cc(-c6ccccc6)[nH]c5=O)CC4)cc3)nc12	6.2	1.4	11.4	x	x	x	x
COc1ccc(NC(=O)CCNC(=O)c2ccccc2)cc1S(N)(=O)=O	-1.7	-1.1	-3.2	0.9	-13.0	x	x
CCCCCn1c(NC(=O)c2ccco2)c(S(=O)(=O)c2ccc(C)cc2)c2nc3ccccc3nc21	-3.4	3.2	17.9	20.5*	-7.3	9.0	41.7*
C[C@@H]1ON(C)[C@H]2C[C@H]3c4cc(-c5cccc(Cl)c5)ccc4CCN3C[C@@H]12	-0.1	-1.8	0.8	x	x	x	x
O=C(C1=C(O)C(=O)N(CCc2ccccc2)C1c1cccnc1)c1ccco1 (stereo not given)	1.9	7.4	7.0	25.4*	-7.6	17.5	23.1*
CCNC(=S)Nc1nc2c(cc1C(=O)OCC)CCCC2	6.4	-1.6	2.5	21.3*	-15.5	26.7*	19.9*
O=c1oc2c(O)c(O)cc3c(=O)oc4c(O)c(O)cc1c4c23	-46.5	x	x	37.6*	-14.0	33.9*	x
O=c1[nH]c(CN2CCN(c3ncccn3)CC2)nc2c(Br)cc(Br)cc12	8.6	3.1	10.6	26.8*	38.1	13.9	24.6*
Cc1cccc(-c2nc(=S)c3c(n2Cc2ccco2)CCCC3)c1	1.9	1.7	3.9	27.6*	10.3	4.0	7.5
CC(=O)N1c2ccc(S(=O)(=O)N3CCC(C(=O)Nc4ccccn4)CC3)cc2CC1C (stereo not given)	-4.3	0.0	-0.1	-0.1	5.9	x	x
Cc1ccc(-c2nnn3c2nc(Cl)c2ccccc23)cc1	-1.6	-0.2	2.6	x	-52.6	x	x

Source: PubChem BioAssay
